Sampled rows, rich in hits. Any-hit rate of the full collection: about 2.2%.
CR mimetic SO = yeast age-related superoxide inhibition as caloric restriction mimetic. S. cerevisiae aged cells, superoxide DHE fluorescence; active compounds read low. superoxide response (% of plate mean), % at 10 µM. actives 0.18% (n = 330,000). AID 2690;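 active means superoxide response under a set limit, about three screen SD below normal, cut at about 65% in these data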;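 further: yeast aged for seven days with compound at 30 °C before DHE staining; 100% = average MFI of all compound-treated wells on the plate with controls excluded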
rRNA inh HTS = inhibitors of bacterial rRNA selective over humanized ribosomes; actives 1.6% (n = 350,000); E. coli WT GFP vs humanized-ribosome RFP mutants, fluorescence, 24 h; active compounds read low; DMSO median 0, no signal -100; GFP signal change (wild-type ribosome), % (concentration not given with the values);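 active means significant combined selectivity score with lowered wild-type GFP, culture density cut under 30%, mutant RFP and density less affected; inactive means any of these conditions unmet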
Cneo AK release = Cryptococcus neoformans lysis via adenylate kinase release. C. neoformans lysis, adenylate kinase release luminescence, 4 h; normalised: neutral wells 0, clomiphene wells 100. actives 0.2% (n = 360,000). lysis activity, % at 15 µM;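 active means mean lysis activity across replicates of at least 80%, whatever share of replicates individually reach that level; inactive means mean lysis activity below 80%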
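Material – log-phase Cryptococcus neoformans yeast cells · Input – 5 × 10^6 yeast cells/mL · Medium – fresh YPD growth medium · Doses – single compound concentration per well · Timing – static 4 h at 37 °C with compound, 1 h detection · Detection – adenylate kinase release luminescence · Read-out – signal increase indicating cell lysis · Control set – Clomiphene as positive lysis control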
PglD DTNB = inhibitors of Campylobacter jejuni PglD acetyltransferase; purified PglD enzyme, DTNB colorimetric CoA detection; inhibition, % at 12.5 µM; actives 0.098% (n = 360,000); AID 602405; in the data active means inhibition above about 16%, passing the limit was not always enough
SUMO Mot1 rescue = inhibitors of SUMOylation pathway: yeast Mot1-301 growth rescue; actives 1% (n = 320,000); AID 2716; S. cerevisiae Mot1-301 growth rescue, ATP luminescence, 38.5C; percent above DMSO median, 100 means doubled; growth rescue, % at 18.8 µM;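 active means every valid replicate shows activation above 250% relative to neutral control wells; inactive means the rest, any valid replicate at or below 250%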;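 further: OY570 slx delta 5 strain wells were the positive control but not used for scaling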
* hit, by the source's call.

Screening COc1cc(SC)ccc1C(=O)Nc1ccc2c(c1)OCCO2 returned CR mimetic SO 99.4, rRNA inh HTS -25.2*, Cneo AK release -30.5, PglD DTNB -1.6 and SUMO Mot1 rescue 32.7.
`Cc1ccnc(Nc2nc(-c3sc(C)nc3C)cs2)c1` gave CR mimetic SO 109.6, rRNA inh HTS -34.5*, Cneo AK release -13.2, PglD DTNB -4.7 and SUMO Mot1 rescue 14.2.
`Nc1cc(Cl)nc(N/N=C/c2c(O)ccc3ccccc23)n1` gave CR mimetic SO 117.3, rRNA inh HTS -20.0* and SUMO Mot1 rescue -23.4.
COc1cccc(-c2nnc(SCC(=O)N(C(C)C)C(C)C)o2)c1 was read as CR mimetic SO 109.8, Cneo AK release -4.3, PglD DTNB -0.9 and SUMO Mot1 rescue 22.6.
Screening COc1ccc(/C=C/C(=O)NCCc2nc3ccccc3[nH]2)cc1 returned CR mimetic SO 75.8, rRNA inh HTS -25.8*, Cneo AK release 2.3, PglD DTNB -3.7 and SUMO Mot1 rescue -10.9.
`O=C(C[C@@H]1CC[C@H]2[C@@H](COC[C@H](O)CN2C(=O)Nc2ccc(F)cc2)O1)NCCc1ccccc1` gave rRNA inh HTS -4.7, Cneo AK release 0.5 and PglD DTNB 0.8.
Screening CCCC[C@@H]1CNC(=S)N1CCc1cccc(F)c1 returned rRNA inh HTS -6.3, Cneo AK release 16.3, PglD DTNB 3.8 and SUMO Mot1 rescue 6.7.
CCCC(=O)Nc1ccc(C(=O)NNC(=S)NC(=O)c2cccs2)cc1 was read as CR mimetic SO 95.5, Cneo AK release 1.0, PglD DTNB 5.4 and SUMO Mot1 rescue -1.3.
Screening Cc1cc(C(=O)Nc2nc(-c3ccccn3)cs2)ccc1[N+](=O)[O-] returned CR mimetic SO 147.7, rRNA inh HTS -29.2* and SUMO Mot1 rescue -5.2.
O=C(C[C@@H]1C[C@H]2c3cc(NC(=O)c4cccnc4)ccc3O[C@H]2[C@H](CO)O1)NCc1ccccc1F was read as rRNA inh HTS -3.1, Cneo AK release 9.4 and PglD DTNB 2.6.
For CC(C)NC(=O)NCC[C@H]1CC[C@@H](NC(=O)Nc2ccccc2)[C@H](CO)O1 the results were rRNA inh HTS 1.5, Cneo AK release 18.2 and PglD DTNB 1.5.
CCCNC(=O)C[C@@H]1C[C@H]2c3cc(NC(=O)Nc4ccccc4)ccc3O[C@H]2[C@@H](CO)O1 was read as rRNA inh HTS 3.5, Cneo AK release 4.4 and PglD DTNB -1.0.
Screening COc1ccc(NC(=O)N(C)C[C@H]2OCCCC[C@@H](C)Oc3ccc(NC(=O)c4ccccc4)cc3C(=O)N([C@@H](C)CO)C[C@H]2C)cc1 returned rRNA inh HTS -0.1, Cneo AK release 102.0* and PglD DTNB -4.9.
Cc1nc(NCC2CCCO2)c2nnn(Cc3ccccc3)c2n1 (stereo not given) was read as CR mimetic SO 112.3, rRNA inh HTS -17.5* and SUMO Mot1 rescue -0.1.
COc1ccc(NC2=C(C(C)=O)C(c3ccccc3)C(C(C)=O)C(C)(O)C2)cc1 (stereo not given) was read as CR mimetic SO 94.1, rRNA inh HTS -26.6* and SUMO Mot1 rescue -4.6.
Screening O=C1c2ccccc2C(c2nnnn2Cc2ccccc2)N1CCOc1ccccc1 (stereo not given) returned rRNA inh HTS -17.4.
For COC(=O)C1=C(C)N(Cc2ccc(C(F)(F)F)cc2)C(=NCc2ccccc2)NC1c1ccc(Cl)cc1 (stereo not given) the results were rRNA inh HTS -41.7*.
CC1Cc2ccccc2N1S(=O)(=O)c1cnc(Cl)c(Br)c1 (stereo not given) was read as CR mimetic SO 109.8, rRNA inh HTS -26.8*, Cneo AK release 2.2, PglD DTNB -2.2 and SUMO Mot1 rescue 14.0.
`CN1CCN(C(=O)C[C@@H]2CC[C@@H]3[C@H](COC[C@H](O)CN3C(=O)C3CC3)O2)CC1` gave rRNA inh HTS 0.2, Cneo AK release -2.0 and PglD DTNB 0.5.
For CCCCC1(C)OC(=O)C(=Cc2ccc(-c3ccc(Cl)c(C(=O)O)c3)o2)C(=O)O1 (stereo not given) the results were CR mimetic SO 63.1*, rRNA inh HTS 6.0 and SUMO Mot1 rescue -8.2.
O=C(N/N=C/c1cc([N+](=O)[O-])ccc1N1CCCCCC1)c1ccccn1 was read as CR mimetic SO 85.9 and SUMO Mot1 rescue 8.4.
`CCN(CC)CCn1c(SCC(=O)Nc2cccc(OC)c2)nc2c(sc3ccccc32)c1=O` gave CR mimetic SO 110.9, rRNA inh HTS -20.6* and SUMO Mot1 rescue 137.1.
`COCc1cn(CC[C@H]2CC[C@H](NC(=O)Nc3ccc(Cl)cc3)[C@H](CO)O2)nn1` gave rRNA inh HTS 2.2, Cneo AK release -0.6 and PglD DTNB 1.3.
`COc1ccc(N2CCN(Cc3nc(Cc4cccc(F)c4)no3)C(C)C2)cc1` (stereo not given) gave CR mimetic SO 102.6, rRNA inh HTS -23.0*, Cneo AK release -4.1, PglD DTNB 1.1 and SUMO Mot1 rescue -24.6.
CCC(=O)N(C)C[C@H]1Oc2cc(-c3ccccc3)ccc2S(=O)(=O)N([C@H](C)CO)C[C@H]1C was read as rRNA inh HTS -6.7, Cneo AK release 88.5* and PglD DTNB 0.2.
For O=C(N/N=C/C(Br)=C/c1ccccc1)C(O)c1ccccc1 (stereo not given) the results were CR mimetic SO 113.6, rRNA inh HTS -27.4*, Cneo AK release -6.8, PglD DTNB 2.1 and SUMO Mot1 rescue -36.1.
Screening C[C@H](CO)N1C[C@H](C)[C@H](CN(C)C(=O)c2cccc(F)c2)Oc2cc(-c3cncnc3)ccc2S1(=O)=O returned rRNA inh HTS -0.4, Cneo AK release -0.1 and PglD DTNB 0.6.
For Cc1cccc(NC(=O)COc2ccc(Br)cc2/C=N/O)c1 the results were CR mimetic SO 106.5, rRNA inh HTS -43.6* and SUMO Mot1 rescue 84.1.
`CC=Cc1ccc2n(c1=O)C[C@H]1[C@H](CO)[C@@H](C(=O)Nc3ccccc3)[C@@H]2N1C(=O)CC1CC1` (mixture of isomers) gave rRNA inh HTS -3.7, Cneo AK release 55.9 and PglD DTNB 4.2.
`C[C@@H]1CN([C@@H](C)CO)C(=O)c2cc(NC(=O)Nc3ccccc3)ccc2O[C@@H](C)CCCCO[C@H]1CN(C)Cc1ccc(C(F)(F)F)cc1` gave rRNA inh HTS -3.6, Cneo AK release 0.2 and PglD DTNB 1.6.
For COn1c(-n2nc(C)cc2C)nc2ccccc2c1=O the results were CR mimetic SO 112.4, Cneo AK release 91.2*, PglD DTNB -4.2 and SUMO Mot1 rescue -8.6.
CC1C=NC(S(=O)(=O)N2CC[C@@H]3[C@H]2c2cc(-c4ccccc4)ccc2N(C)[C@H]3CO)=N1 (stereo not given in full) was read as rRNA inh HTS 0.4, Cneo AK release 58.0 and PglD DTNB -2.2.

From PubChem
